In ChEMBL document CHEMBL4354843, “Structure-Based Design of a Potent and Selective Covalent Inhibitor for SRC Kinase That Targets a P-Loop Cysteine” (J Med Chem, 2020):
The source made the active and inactive calls. No cut-off for these calls is given here.

Key:
[1] = molecular target: Insulin-like growth factor 1 receptor (Homo sapiens) (UniProt P08069); assay: Binding affinity to wild-type human partial length IGF1R (L972 to D1294 residues) expressed in bacterial expression system assessed as residual binding level at 1 uM by Kinomescan method relative to control
[2] = tested on: Receptor-type tyrosine-protein kinase FLT3 (Homo sapiens), P36888 [UNDEFINED MUTATION]; assay: Binding affinity to human partial length FLT3 ITD/F691L double mutant expressed in bacterial expression system assessed as residual binding level at 1 uM by Kinomescan method relative to control
Sequence of Receptor-type tyrosine-protein kinase FLT3 (Homo sapiens), P36888 [UNDEFINED MUTATION] (P36888 whole entry, looked up, stated change not applied): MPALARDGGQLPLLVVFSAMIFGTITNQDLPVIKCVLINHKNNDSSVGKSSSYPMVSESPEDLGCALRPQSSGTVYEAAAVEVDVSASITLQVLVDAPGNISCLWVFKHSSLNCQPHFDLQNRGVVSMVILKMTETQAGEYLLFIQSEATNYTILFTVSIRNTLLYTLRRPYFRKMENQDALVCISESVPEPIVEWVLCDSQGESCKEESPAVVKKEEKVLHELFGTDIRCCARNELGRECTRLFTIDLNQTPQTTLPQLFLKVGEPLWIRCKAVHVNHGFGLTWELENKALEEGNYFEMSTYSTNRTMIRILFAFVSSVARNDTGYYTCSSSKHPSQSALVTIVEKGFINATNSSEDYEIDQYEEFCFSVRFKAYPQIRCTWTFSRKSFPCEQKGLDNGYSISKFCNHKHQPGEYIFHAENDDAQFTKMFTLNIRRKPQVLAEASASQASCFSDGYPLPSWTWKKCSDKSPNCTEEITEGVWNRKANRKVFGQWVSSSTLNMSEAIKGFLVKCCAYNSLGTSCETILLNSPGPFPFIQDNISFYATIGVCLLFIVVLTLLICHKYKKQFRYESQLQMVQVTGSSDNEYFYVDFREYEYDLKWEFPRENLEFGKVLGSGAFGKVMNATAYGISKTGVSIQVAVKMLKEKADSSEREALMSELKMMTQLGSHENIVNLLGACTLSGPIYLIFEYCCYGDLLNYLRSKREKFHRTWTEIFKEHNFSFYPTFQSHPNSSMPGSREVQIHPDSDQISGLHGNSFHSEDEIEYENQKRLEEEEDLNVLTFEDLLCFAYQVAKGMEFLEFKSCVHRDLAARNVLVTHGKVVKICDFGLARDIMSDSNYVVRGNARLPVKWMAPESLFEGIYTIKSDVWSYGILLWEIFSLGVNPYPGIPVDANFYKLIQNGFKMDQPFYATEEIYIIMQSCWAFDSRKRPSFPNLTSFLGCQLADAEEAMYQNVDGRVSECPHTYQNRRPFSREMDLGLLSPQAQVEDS
In short: (§1)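 KinomeScan active site-directed competition binding panel (468 kinases), compound tested at 1 μM. Result expressed as remaining kinase signal versus DMSO control (percent of control).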

[3] = molecular target: Serine/threonine-protein kinase 38 (Homo sapiens) (UniProt Q15208); assay: Binding affinity to wild-type human partial length NDR1 (N33 to E449 residues) expressed in mammalian expression system assessed as residual binding level at 1 uM by Kinomescan method relative to control
Sequence of Serine/threonine-protein kinase 38 (Homo sapiens) (Q15208 2-465 limits assumed): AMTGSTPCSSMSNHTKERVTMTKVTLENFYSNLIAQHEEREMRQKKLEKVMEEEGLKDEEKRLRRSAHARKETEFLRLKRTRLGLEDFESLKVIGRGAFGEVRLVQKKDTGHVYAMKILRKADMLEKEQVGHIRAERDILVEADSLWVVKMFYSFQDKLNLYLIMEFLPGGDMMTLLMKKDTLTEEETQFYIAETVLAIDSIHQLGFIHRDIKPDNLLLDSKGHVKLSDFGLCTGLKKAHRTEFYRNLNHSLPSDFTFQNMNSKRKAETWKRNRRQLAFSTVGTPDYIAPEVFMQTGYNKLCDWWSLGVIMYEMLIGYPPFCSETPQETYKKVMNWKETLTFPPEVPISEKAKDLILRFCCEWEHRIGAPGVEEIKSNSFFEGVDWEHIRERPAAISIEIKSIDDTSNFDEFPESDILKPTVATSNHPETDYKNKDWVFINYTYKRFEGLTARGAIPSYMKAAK
In short: (§2)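 Active-site-directed competition binding panel of 468 kinases (KinomeScan), compound at 1 μM. The read-out is kinase remaining bound, given as a percentage of the DMSO control. […]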

[4] = tested on: Mast/stem cell growth factor receptor Kit (Homo sapiens), P10721 [V559D,T670I]; assay: Binding affinity to human partial length KIT V559D/T670I double mutant (Y545 to D952 residues) expressed in bacterial expression system assessed as residual binding level at 1 uM by Kinomescan method relative to control; in short: as §1
[5] = molecular target: RAF proto-oncogene serine/threonine-protein kinase (Homo sapiens) (UniProt P04049); assay: Binding affinity to wild-type human partial length RAF1 (I330 to T640 residues) expressed in bacterial expression system assessed as residual binding level at 1 uM by Kinomescan method relative to control
[6] = molecular target: Ephrin type-A receptor 1 (Homo sapiens) (UniProt P21709); assay: Binding affinity to wild-type human partial length EPHA1 (V588 to I913 residues) expressed in bacterial expression system assessed as residual binding level at 1 uM by Kinomescan method relative to control
Sequence of Ephrin type-A receptor 1 (Homo sapiens) (P21709 whole entry, the tested form may be a part): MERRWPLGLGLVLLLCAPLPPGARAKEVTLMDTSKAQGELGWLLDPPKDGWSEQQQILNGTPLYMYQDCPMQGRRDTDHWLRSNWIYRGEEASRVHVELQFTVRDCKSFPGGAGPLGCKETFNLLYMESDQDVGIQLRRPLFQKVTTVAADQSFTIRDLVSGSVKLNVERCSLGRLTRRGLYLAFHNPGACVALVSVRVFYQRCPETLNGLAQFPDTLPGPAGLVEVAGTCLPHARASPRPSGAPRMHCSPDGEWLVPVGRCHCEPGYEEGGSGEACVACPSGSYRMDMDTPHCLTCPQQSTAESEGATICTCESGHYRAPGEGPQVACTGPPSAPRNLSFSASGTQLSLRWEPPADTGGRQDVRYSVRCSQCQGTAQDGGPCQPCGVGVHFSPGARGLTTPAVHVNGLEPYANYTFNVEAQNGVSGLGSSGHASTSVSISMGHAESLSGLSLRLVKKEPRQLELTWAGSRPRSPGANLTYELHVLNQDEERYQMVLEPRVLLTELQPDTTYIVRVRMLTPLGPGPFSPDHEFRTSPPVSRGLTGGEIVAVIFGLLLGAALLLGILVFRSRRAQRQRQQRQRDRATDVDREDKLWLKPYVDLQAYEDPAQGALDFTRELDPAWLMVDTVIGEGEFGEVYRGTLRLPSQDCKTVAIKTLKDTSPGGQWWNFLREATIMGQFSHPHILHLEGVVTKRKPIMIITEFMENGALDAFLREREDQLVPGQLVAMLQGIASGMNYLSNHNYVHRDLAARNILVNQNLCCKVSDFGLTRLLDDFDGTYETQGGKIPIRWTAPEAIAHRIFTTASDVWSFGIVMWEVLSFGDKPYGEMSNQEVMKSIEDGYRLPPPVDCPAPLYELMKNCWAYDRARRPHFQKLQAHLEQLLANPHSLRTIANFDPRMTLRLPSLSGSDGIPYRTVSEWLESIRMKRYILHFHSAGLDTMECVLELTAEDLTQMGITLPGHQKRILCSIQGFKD

[7] = molecular target: Calcium/calmodulin-dependent protein kinase type 1B (Homo sapiens) (UniProt Q6P2M8); assay: Binding affinity to wild-type human partial length CAMK1B (W9 to A311 residues) expressed in mammalian expression system assessed as residual binding level at 1 uM by Kinomescan method relative to control
Sequence of Calcium/calmodulin-dependent protein kinase type 1B (Homo sapiens) (Q6P2M8 whole entry, the tested form may be a part): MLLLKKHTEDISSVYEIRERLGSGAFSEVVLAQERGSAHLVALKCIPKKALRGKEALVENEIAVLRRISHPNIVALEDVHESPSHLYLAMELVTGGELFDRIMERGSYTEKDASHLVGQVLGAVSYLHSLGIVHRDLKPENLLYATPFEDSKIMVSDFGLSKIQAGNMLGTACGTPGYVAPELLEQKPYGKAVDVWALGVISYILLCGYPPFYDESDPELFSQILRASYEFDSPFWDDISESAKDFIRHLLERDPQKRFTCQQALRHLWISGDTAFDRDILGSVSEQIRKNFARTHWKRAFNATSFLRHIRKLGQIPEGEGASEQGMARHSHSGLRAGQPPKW
In short: (§3)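 KinomeScan, an active site-directed competition binding panel of 468 kinases. The test compound was at 1 μM. The readout is remaining kinase binding as a percentage of the DMSO control. Scores above 35% were treated as weak binding and not listed.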

Mus musculus = assay: In vivo inhibition of SRC in C57B6 mouse assessed as reduction in phosphorylation of SRC Y416 at 5 mg/kg, ip measured after 2 to 4 hrs by Western blot analysis; assay type: functional, organism-based
In short: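 Adult C57B6 mice, n = 2 per condition, dosed intraperitoneally 5 mg/kg three times every 12 h; vehicle 5% DMSO/95% D5W. Spleens taken 2 or 4 h after the final dose and lysed in M-PER with protease/phosphatase inhibitors. Lysates blotted for phospho-SRC Y416, total SRC and β-actin.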

[8] = molecular target: Tyrosine-protein kinase TXK (Homo sapiens) (UniProt P42681); assay: Binding affinity to wild-type human partial length TXK (L238 to W527 residues) expressed in bacterial expression system assessed as residual binding level at 1 uM by Kinomescan method relative to control
Sequence of Tyrosine-protein kinase TXK (Homo sapiens) (P42681 whole entry, the tested form may be a part): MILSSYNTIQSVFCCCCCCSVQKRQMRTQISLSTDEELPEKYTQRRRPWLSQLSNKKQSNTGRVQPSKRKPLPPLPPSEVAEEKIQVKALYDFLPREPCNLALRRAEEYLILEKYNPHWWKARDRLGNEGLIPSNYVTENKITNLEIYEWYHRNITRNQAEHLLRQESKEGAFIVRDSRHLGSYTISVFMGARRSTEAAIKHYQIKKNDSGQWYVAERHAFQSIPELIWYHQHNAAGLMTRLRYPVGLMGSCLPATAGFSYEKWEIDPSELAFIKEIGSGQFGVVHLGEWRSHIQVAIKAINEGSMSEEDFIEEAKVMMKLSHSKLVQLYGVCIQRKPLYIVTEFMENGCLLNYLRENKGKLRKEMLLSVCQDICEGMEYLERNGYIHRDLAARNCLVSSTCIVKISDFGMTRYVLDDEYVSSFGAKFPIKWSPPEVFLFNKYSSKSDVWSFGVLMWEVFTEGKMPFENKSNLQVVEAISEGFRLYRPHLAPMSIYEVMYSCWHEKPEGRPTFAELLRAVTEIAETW
In short: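 Active site-directed competition binding panel (KinomeScan, 468 kinases). Test compound at 1 μM. Read-out is kinase binding remaining versus DMSO control, expressed as percent of control. Scores above 35% are treated as weak binding.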

[9] = molecular target: Serine/threonine-protein kinase 3 (Homo sapiens) (UniProt Q13188); assay: Binding affinity to wild-type human partial length MST2 (D17 to E318 residues) expressed in bacterial expression system assessed as residual binding level at 1 uM by Kinomescan method relative to control
[10] = molecular target: Protein-tyrosine kinase 2-beta (Homo sapiens) (UniProt Q14289); assay: Binding affinity to wild-type human full length PYK2 (M1 to E967 residues) expressed in bacterial expression system assessed as residual binding level at 1 uM by Kinomescan method relative to control
In short: (§4)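 Active-site-directed competition binding panel (KinomeScan) covering 468 kinases. Test agent was screened at 1 μM. The read-out is the remaining kinase signal expressed relative to a DMSO control. Scores above 35%, taken as weak binding, were not reported.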

[11] = molecular target: Serine/threonine-protein kinase 25 (Homo sapiens) (UniProt O00506); assay: Binding affinity to wild-type human partial length YSK1 (V14 to H295 residues) expressed in bacterial expression system assessed as residual binding level at 1 uM by Kinomescan method relative to control
[12] = molecular target: Tyrosine-protein kinase JAK2 (Homo sapiens) (UniProt O60674); assay: Binding affinity to wild-type human partial length JAK2 JH1 catalytic domain (A829 to G1132 residues) expressed in mammalian expression system assessed as residual binding level at 1 uM by Kinomescan method relative to control; in short: as §2
[13] = molecular target: Serine/threonine-protein kinase DCLK1 (Homo sapiens) (UniProt O15075); assay: Binding affinity to wild-type human partial length DCAMKL1 (L270 to A662 residues) expressed in mammalian expression system assessed as residual binding level at 1 uM by Kinomescan method relative to control
Sequence of Serine/threonine-protein kinase DCLK1 (Homo sapiens) (O15075 whole entry, the tested form may be a part): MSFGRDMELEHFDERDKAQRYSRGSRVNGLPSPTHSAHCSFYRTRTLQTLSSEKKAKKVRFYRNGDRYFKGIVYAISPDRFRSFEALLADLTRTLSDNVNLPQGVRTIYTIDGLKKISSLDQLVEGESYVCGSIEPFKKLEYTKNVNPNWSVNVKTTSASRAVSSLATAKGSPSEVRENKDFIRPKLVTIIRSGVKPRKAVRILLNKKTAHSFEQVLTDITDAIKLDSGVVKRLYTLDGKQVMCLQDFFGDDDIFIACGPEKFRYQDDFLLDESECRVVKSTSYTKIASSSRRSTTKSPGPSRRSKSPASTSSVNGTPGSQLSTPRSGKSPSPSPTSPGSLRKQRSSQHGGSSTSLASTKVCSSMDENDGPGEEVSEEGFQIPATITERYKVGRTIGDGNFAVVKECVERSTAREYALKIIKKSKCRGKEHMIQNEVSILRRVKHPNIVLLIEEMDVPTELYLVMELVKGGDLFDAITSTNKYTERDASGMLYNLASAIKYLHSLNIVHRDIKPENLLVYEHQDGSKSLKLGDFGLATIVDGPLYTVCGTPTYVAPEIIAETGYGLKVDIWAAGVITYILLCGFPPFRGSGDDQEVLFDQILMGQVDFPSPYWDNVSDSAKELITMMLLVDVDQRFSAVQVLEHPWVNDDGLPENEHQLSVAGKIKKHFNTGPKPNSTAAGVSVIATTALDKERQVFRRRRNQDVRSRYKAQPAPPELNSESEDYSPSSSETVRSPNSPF

[14] = molecular target: Fibroblast growth factor receptor 3 (Homo sapiens) (UniProt P22607); assay: Binding affinity to wild-type human partial length FGFR3 (R442 to S771 residues) expressed in bacterial expression system assessed as residual binding level at 1 uM by Kinomescan method relative to control
Sequence of Fibroblast growth factor receptor 3 (Homo sapiens) (P22607 23-806 limits assumed): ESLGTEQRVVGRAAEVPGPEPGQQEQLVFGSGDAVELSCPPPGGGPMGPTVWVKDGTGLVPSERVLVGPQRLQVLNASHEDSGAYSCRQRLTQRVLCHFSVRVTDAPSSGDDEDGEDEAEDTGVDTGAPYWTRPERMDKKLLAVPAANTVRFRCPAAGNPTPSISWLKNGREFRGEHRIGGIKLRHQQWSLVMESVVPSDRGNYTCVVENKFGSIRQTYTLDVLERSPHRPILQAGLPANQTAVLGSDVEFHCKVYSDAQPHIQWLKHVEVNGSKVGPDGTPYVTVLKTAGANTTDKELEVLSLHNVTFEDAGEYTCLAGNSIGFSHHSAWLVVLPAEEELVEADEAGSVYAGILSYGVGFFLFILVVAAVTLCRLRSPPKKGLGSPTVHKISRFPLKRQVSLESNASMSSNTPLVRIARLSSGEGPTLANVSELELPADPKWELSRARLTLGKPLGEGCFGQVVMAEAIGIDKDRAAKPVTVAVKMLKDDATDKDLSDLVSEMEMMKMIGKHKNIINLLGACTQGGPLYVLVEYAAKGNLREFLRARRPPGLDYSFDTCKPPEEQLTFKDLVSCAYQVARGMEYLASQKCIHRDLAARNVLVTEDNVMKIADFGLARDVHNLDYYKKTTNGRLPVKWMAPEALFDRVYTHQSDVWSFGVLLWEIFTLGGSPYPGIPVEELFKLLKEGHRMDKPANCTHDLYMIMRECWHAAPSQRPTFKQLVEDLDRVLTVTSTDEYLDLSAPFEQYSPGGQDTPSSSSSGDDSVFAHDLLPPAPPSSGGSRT

[15] = molecular target: Casein kinase I isoform alpha-like (Homo sapiens) (UniProt Q8N752); assay: Binding affinity to wild-type human full length CSNK1A1L (M1 to N337 residues) expressed in bacterial expression system assessed as residual binding level at 1 uM by Kinomescan method relative to control
In short: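 Active-site-directed KinomeScan competition binding panel covering 468 kinases, compound tested at 1 μM. Each readout is the kinase signal remaining with compound, expressed as a percentage of the DMSO control. […]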

[16] = tested on: Epidermal growth factor receptor (Homo sapiens), P00533 [UNDEFINED MUTATION]; assay: Binding affinity to human partial length EGFR E746-A750del mutant expressed in bacterial expression system assessed as residual binding level at 1 uM by Kinomescan method relative to control; in short: as §1
[17] = molecular target: Serine/threonine-protein kinase OSR1 (Homo sapiens) (UniProt O95747); assay: Binding affinity to wild-type human full length OSR1 (M1 to S527 residues) expressed in mammalian expression system assessed as residual binding level at 1 uM by Kinomescan method relative to control; in short: as §4
[18] = molecular target: Non-receptor tyrosine-protein kinase TNK1 (Homo sapiens) (UniProt Q13470); assay: Binding affinity to wild-type human full length TNK1 (M1 to P661 residues) expressed in bacterial expression system assessed as residual binding level at 1 uM by Kinomescan method relative to control; in short: as §3

Question: With C=CC(=O)Nc1ccccc1Nc1nc(Nc2ccc(N3CCN(C)CC3)cc2)ncc1C(=O)Nc1c(C)cccc1Cl as the molecule, how does the Activity [1] read?
Answer: Its Activity is 100%.

Question: And the Activity [2]?
Answer: The Activity was 85%.

Question: And the Activity [3]?
Answer: The Activity was 90%.

Question: And the Activity [4]?
Answer: The Activity was 100%.

Question: What about the Activity [5] of the same molecule?
Answer: The Activity was 100%.

Question: And the Activity [6]?
Answer: Its Activity is 100%.

Question: And the Activity [7]?
Answer: The Activity was 98%.

Question: What about the inhibition (Mus musculus) of the same molecule?
Answer: The inhibition was “Active”.

Question: And the Activity [8]?
Answer: Its Activity is 17%.

Question: And the Activity [9]?
Answer: Its Activity is 100%.

Question: And the Activity [10]?
Answer: The Activity was 100%.

Question: And the Activity [11]?
Answer: Its Activity is 100%.

Question: What about the Activity [12] of the same molecule?
Answer: Its Activity is 90%.

Question: And the Activity [13]?
Answer: Its Activity is 100%.

Question: What about the Activity [14] of the same molecule?
Answer: Its Activity is 100%.

Question: What about the Activity [15] of the same molecule?
Answer: Its Activity is 100%.

Question: What about the Activity [16] of the same molecule?
Answer: Its Activity is 67%.

Question: And the Activity [17]?
Answer: Its Activity is 100%.

Question: What about the Activity [18] of the same molecule?
Answer: Its Activity is 29%.
